Data taken from ChEMBL document CHEMBL4043205, “Picomolar inhibition of β-galactosidase (bovine liver) attributed to loop closure” (Bioorg Med Chem, 2017).
Calls of active or inactive are those of the source. The rule behind the calls is not given here.

Key:
Beta-galactosidase [1] = target: T1, Beta-galactosidase (Bos taurus, UniProt Q58D55); experiment: Inhibition of bovine liver beta-galactosidase using 4-nitrophenyl-beta-D-galactopyranoside substrate measured over 240 mins at 10 mins intervals by UV/Vis spectroscopy
T1 sequence (Q58D55 whole entry): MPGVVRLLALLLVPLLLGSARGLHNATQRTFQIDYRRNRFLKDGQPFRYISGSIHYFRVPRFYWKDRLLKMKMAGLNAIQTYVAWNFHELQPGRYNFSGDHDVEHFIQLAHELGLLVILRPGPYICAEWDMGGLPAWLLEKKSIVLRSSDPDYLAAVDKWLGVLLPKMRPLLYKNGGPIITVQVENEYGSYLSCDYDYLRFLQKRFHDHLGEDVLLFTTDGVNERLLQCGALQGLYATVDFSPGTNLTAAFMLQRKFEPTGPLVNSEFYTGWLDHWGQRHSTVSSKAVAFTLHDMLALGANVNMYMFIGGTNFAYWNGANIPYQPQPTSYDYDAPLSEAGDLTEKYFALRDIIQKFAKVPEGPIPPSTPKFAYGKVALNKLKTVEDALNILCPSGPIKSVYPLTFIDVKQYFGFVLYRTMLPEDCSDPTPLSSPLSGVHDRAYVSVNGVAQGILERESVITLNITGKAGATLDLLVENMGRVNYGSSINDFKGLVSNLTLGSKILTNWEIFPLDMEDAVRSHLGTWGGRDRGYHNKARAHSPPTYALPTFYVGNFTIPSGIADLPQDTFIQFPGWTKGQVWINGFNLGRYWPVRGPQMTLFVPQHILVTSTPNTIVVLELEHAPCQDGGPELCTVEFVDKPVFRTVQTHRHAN
Method in brief: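 Bovine liver enzyme in 5 mM HEPES pH 7.50; 4-nitrophenyl-β-D-galactopyranoside mixed with 11 inhibitor dilutions (stocks 0.005–200 μM), equilibrated 30 °C 30 min, then enzyme added. Absorbance at 405 nm followed 240 min; final reads converted to percent inhibition against buffer control, plotted versus log inhibitor concentration; duplicates.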

Beta-galactosidase [2] = target: T1, Beta-galactosidase; experiment: Inhibition of bovine liver beta-galactosidase pre-incubated for 30 mins with 4-nitrophenyl-beta-D-galactopyranoside substrate before enzyme addition measured over 45 mins at 27 secs intervals by UV/Vis based spectroscopy
Method in brief: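 Bovine liver enzyme (stock aliquot thawed, diluted in 5 mM HEPES, kept on ice). Varied 4-nitrophenyl-β-D-galactopyranoside with fixed inhibitor, pH 7.50 HEPES, equilibrated 30 °C 30 min before enzyme; 405 nm read for 45 min. Initial rates via ε 13,300 M−1 cm−1, fitted Michaelis-Menten at ≥2 inhibitor levels; competitive Ki from K′m = Km(1+[I]/Ki); duplicates, Lineweaver-Burk check.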

[3] = Inhibition of Aspergillus oryzae beta-galactosidase using 2-chloro-4-nitrophenyl b-dgalactopyranoside substrate
[4] = Inhibition of Aspergillus oryzae beta-galactosidase using 2-chloro-4-nitrophenyl b-dgalactopyranoside substrate relative to control
[5] = target: T2, Beta-galactosidase (Bos taurus) (UniProt Q58D55); experiment: Competitive inhibition of bovine liver beta-galactosidase using 4-nitrophenyl-beta-D-galactopyranoside substrate measured over 240 mins at 10 mins intervals by UV/Vis spectroscopy based Lineweaver-Burk plot
T2 sequence (whole entry): T1 sequence (Q58D55 whole entry)

[6] = target: T2, Beta-galactosidase (Bos taurus); experiment: Competitive inhibition of bovine liver beta-galactosidase using 4-nitrophenyl-beta-D-galactopyranoside substrate measured over 240 mins at 10 mins intervals by UV/Vis spectroscopy based Eddie-Hofstee plot
Aspergillus oryzae [7] = experiment: Inhibition of Aspergillus oryzae beta-galactosidase using 2-chloro-4-nitrophenyl b-dgalactopyranoside substrate by Lineweaver-Burk plot
Aspergillus oryzae [8] = experiment: Inhibition of Aspergillus oryzae beta-galactosidase using 2-chloro-4-nitrophenyl b-dgalactopyranoside substrate by Eddie-Hofstee plot
[9] = target: T2, Beta-galactosidase (Bos taurus); experiment: Binding affinity to bovine liver beta-galactosidase assessed as induction of changes in enzyme molar ellipticity by CD spectroscopy
Method in brief: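 The bovine liver enzyme stock was diluted in 5 mM HEPES and kept on ice. It was mixed 1:1 by volume with aqueous inhibitor stock and equilibrated. Ellipticity was recorded from 190–275 nm at 0.5 nm resolution in a 10 mm path cell, averaging 5 scans. Spectra were background-corrected for unbound inhibitor and buffer.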

Aspergillus oryzae [10] = experiment: Binding affinity to Aspergillus oryzae beta-galactosidase assessed as induction of changes in enzyme molar ellipticity by CD spectroscopy

| Structure (SMILES) | IC50 (Beta-galactosidase [1]) [nM] | Ki (Beta-galactosidase [2]) [nM] | Ki [3] [nM] | IC50 [4] [nM] | Inhibition mode (qualitative, Lineweaver-Burk) [5] | competitive inhibition (qualitative call) [6] | inhibition activity (Aspergillus oryzae [7]) | inhibition activity (qualitative) (Aspergillus oryzae [8]) | Activity [9] | Activity (Aspergillus oryzae [10]) |
| --- | --- | --- | --- | --- | --- | --- | --- | --- | --- | --- |
| OC[C@H]1N/C(=N\Cc2ccccc2)[C@H](O)[C@@H](O)[C@H]1O | 18.9 | 0.05 | 21.1 | 49 | Active | Active | Active | Active | inactive | inactive |
| N=C1N[C@H](CO)[C@H](O)[C@H](O)[C@H]1O | > 50000 | 2000 | 150 | 830 | Active | Active | Active | Active | inactive | inactive |
| CO[C@H]1C(NCc2ccc(C)cc2)=N[C@H](CO)[C@H](O)[C@@H]1O | 10800 | 1500 | 3400 | 41400 | Active | Active | Active | Active | inactive | inactive |
| Cc1ccc(CNC2=N[C@H](CO)[C@H](O)[C@H](O)C2)cc1 | 850 | 0.6 | 2400 | 33300 | Active | Active | Active | Active | – | – |
